OX1R antag-1: antagonists of human orexin 1 receptor (OX1R); Orexin/Hypocretin receptor type 1 (Homo sapiens), O43613; OX1R-expressing cells, FRET antagonist read-out; inhibition, % at 6.6 µM; 330,000 compounds, 1.8% hits; in the data active = inhibition mostly above about 38%, no sharp cut-off; inactive = mostly below about 40%
OX1R antag-2: OX1R (HCRTR1) antagonists, primary screen, fluorescence, CHO/OX1R cells, Fluo-8 calcium, orexin A. Orexin/Hypocretin receptor type 1 (Homo sapiens), O43613. Fluo-8 calcium fluorescence. inhibition, % at 5 µM. 330,000 compounds, 0.43% hits. AID 434989, 2010;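 active = inhibition above its plate's threshold, mean inhibition of all tested compounds on the plate plus 3 SD, cut at about 37% in these data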
TAAR1 agonist: human TAAR1 agonists, primary screen, Fluo-8 calcium fluorescence, CHO RD-HGA16 cells; 360,000 compounds, 0.99% hits; vehicle wells 0%, saturating PEA agonist 100%; Trace amine-associated receptor 1 (Homo sapiens), Q96RJ0; activation, % at 3 µM;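 active = activation above the mean activation of all test compounds in the run plus 3 SD, cut at about 38% in these data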
Target sequence (Q96RJ0 whole entry, looked up): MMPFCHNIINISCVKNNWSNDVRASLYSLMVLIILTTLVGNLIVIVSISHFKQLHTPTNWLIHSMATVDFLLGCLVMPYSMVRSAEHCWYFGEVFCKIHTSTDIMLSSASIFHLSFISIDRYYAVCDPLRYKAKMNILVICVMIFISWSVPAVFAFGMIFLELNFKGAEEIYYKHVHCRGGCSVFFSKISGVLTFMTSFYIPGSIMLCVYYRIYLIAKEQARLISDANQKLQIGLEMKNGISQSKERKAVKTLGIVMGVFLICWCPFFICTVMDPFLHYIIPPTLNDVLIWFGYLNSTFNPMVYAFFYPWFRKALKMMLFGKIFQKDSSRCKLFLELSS
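Signal – calcium-sensitive Fluo-8 signal, excitation 470-495, emission 515-575 nm · System – RD-HGA16 (CHO) cells co-expressing Gα16 and hTAAR1 · Incubation – 17-24 h seeding, 75 min 37 °C dye, 30 min RT · Compound dosing – 3 µM single concentration · Repeats – no replicates (n 1)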
CHO parental Ca: ATP-evoked calcium signal inhibitors, parental CHO, primary screen, counter-screen for OX1R antagonist project, cell-based, fluorescence, Fluo-8 calcium dye; parental CHO-K1, ATP-induced calcium, Fluo-8 fluorescence; inhibition, % at 5.6 µM; 330,000 compounds, 0.63% hits; AID 463079, 2010;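 active = inhibition above that plate's mean sample inhibition plus 3 SD, cut at about 26% in these data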
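Assay system: untransfected parental CHO cell line. Also added: ATP agonist challenge. Dosing: one dose, 5.6 µM nominal. Measured by: Fluo-8 fluorescence. Read-out: % inhibition. Benchmarks: ATP wells versus no-ATP DMSO wells. Repeats: no replicates.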
NTR1 ag: agonists of human NTR1, primary screen, imaging, U2OS cells, beta-arrestin-GFP, high content; NTR1-U2OS beta-arrestin-GFP spot imaging, agonist mode; activation, % at 20 µM; 330,000 compounds, 0.17% hits;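 active = activation at or above 40% of the spot to cytoplasm intensity ratio, with at least 20 cells analyzed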
TAAR1 antag: human TAAR1 antagonists, primary screen, Fluo-8 calcium fluorescence, CHO RD-HGA16 cells; Trace amine-associated receptor 1 (Homo sapiens), Q96RJ0; antagonist; inhibition, % at 3 µM; 360,000 compounds, 1.5% hits;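 active = inhibition above a per-plate cutoff, the mean inhibition of test compounds on that plate plus 3 SD, cut at about 49% in these data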
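System: CHO RD-HGA16 cells bearing hTAAR1. Reagent: EC80 β-phenethylamine stimulus. Schedule: seeding 17-24 h prior, 75-min 37 °C, 30-min RT dye loading. Signal: Fluo-8 intracellular calcium dye fluorescence, real-time kinetic reads. Read-out: % inhibition from peak post-agonist over basal fluorescence ratio. Benchmarks: vehicle wells and EC80 agonist wells. Replicates: n of 1.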
nonsel antag count: nonselective antagonists in TAAR1 counter-screen cells, counter-screen for hTAAR1 antagonist project, cell-based, fluorescence, calcium; shares compounds with TAAR1 antag; counterscreen cell line, antagonist mode; inhibition, % at 3 µM; 2,400 compounds, 77% hits; AID 651780, 2012; in the data active = inhibition above about 22%;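 note: CHO-Ga16 host cells stimulated with ATP at an EC80 level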
TAAR1 antag conf: human TAAR1 antagonists, retest of hits, confirmation, cell-based, fluorescence. AID 651785, 2012. shares compounds with TAAR1 antag. 2,400 compounds, 40% hits. TAAR1-expressing cells, fluorescence antagonist read-out. inhibition, % at 3 µM; in the data active = inhibition above about 49%;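 note: CHO-Ga16 host cells challenged with agonist PEA near its EC80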
Ga16 nonsel ag: calcium activation in Ga16-expressing cells, counter-screen for TAAR1 antagonist project, cell-based, fluorescence | shares compounds with TAAR1 antag | agonist counterscreen | activation, % at 3 µM | 2,400 compounds, 18% hits | AID 651953, 2012; in the data active = activation above about 12%
TAAR1 ag count: TAAR1 activation by candidate antagonists – cell-based, fluorescence, counter-screen for TAAR1 antagonist project; shares compounds with TAAR1 antag; hTAAR1 cell line, agonist mode; activation, % at 3 µM; 2,400 compounds, 2% hits; AID 651955, 2012; in the data active = activation above about 37%;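 note: CHO cells stably expressing TAAR1 with calcium dye readout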
Numbers stand for hits; – = inactive; · = no result given. Only some compounds are listed: those with a hit (about 4% of all), similar ones and a draw of the others.

SMILES	OX1R antag-1	OX1R antag-2	TAAR1 agonist	CHO parental Ca	NTR1 ag	TAAR1 antag	nonsel antag count	TAAR1 antag conf	Ga16 nonsel ag	TAAR1 ag count
CC1CCN(C(=O)c2ccc(N(C)S(C)(=O)=O)cc2)CC1	–	–	–	–	–	107	–	–	–	–
CCOc1ccc(N(C)S(=O)(=O)c2cc(-c3cc(C)no3)ccc2OC)cc1	–	–	–	–	–	–	·	·	·	·
CC(C)(C)c1ccc(C(=O)OCCNC(=O)c2c(Cl)nc3ccccn23)cc1	–	–	–	–	–	73	29	–	–	–
O=C(Cc1ccc(F)cc1)Nc1nc(-c2ccc(F)cc2)cs1	–	–	–	–	–	82	46	57	–	–
CN(C)c1ccc(C(C(=O)NC2CCCCC2)N(Cc2ccco2)C(=O)c2snc(C(N)=O)c2N)cc1 (stereo unspecified)	–	–	–	–	–	58	31	53	–	–
COc1ccc(C2NC3=C(CCCC3)C(C#N)(C#N)C2(C#N)C#N)cc1 (stereo unspecified)	–	–	·	–	–	·	·	·	·	·
Cc1ccccc1N(C(=O)c1snc(C(N)=O)c1N)C(C(=O)NC1CCCCC1)c1ccc(O)cc1 (stereo unspecified)	–	–	–	–	–	73	–	56	–	–
CN(C)S(=O)(=O)c1cccc(-c2nn(-c3ccccc3)cc2/C=C2\SC(=S)NC2=O)c1	–	–	–	–	·	68	59	56	–	–
COc1ccc(C(=O)NNC(=O)c2ccc3ccccc3c2)cc1	·	·	–	·	·	–	·	·	·	·
Cc1ccccc1N(C(=O)c1snc(C(N)=O)c1N)C(C(=O)NCc1ccccc1)c1ccc(O)cc1 (stereo unspecified)	–	–	–	–	–	64	30	54	–	–
CCOCCCNC(=O)C(c1ccc(Cl)cc1)N(Cc1cccs1)C(=O)c1ccccn1 (stereo unspecified)	–	–	–	–	–	71	–	–	–	–
COc1ccc(-c2cc(C(=O)NCc3ccco3)c3ccccc3n2)cc1	–	–	–	–	–	49	–	–	–	–
COc1ccc(-n2nnnc2SCC(=O)Nc2nnc(C)s2)cc1	–	–	–	–	–	–	·	·	·	·
Cc1c(N=C2N=C(NC(=O)NC(C)(C)C)c3ccccc32)c(=O)n(-c2ccccc2)n1C	–	–	–	–	–	–	·	·	·	·
O=C(CCN1C(=O)/C(=C\c2ccccc2Cl)SC1=S)Nc1cccnc1	–	–	–	–	–	49.9	47.7	69.2	17.8	–
Cc1c(CNCCC2=CCCCC2)c(C(=O)O)c(C)n1Cc1ccccc1	–	–	–	–	–	–	·	·	·	·
Nc1cc(S(=O)(=O)Nc2ccccc2Cl)ccc1N1CCOCC1	–	–	–	–	–	–	·	·	·	·
N#Cc1ccc(-c2csc(NC(=O)/C=C/c3cccs3)n2)cc1	–	–	–	–	–	61.2	39.9	51.5	–	–
CCOC(=O)c1cc(-c2ccccc2)n(CC2CC(c3ccc(OC)cc3)=NO2)n1 (stereo unspecified)	–	–	–	–	–	75	30	51	–	–
C=CCN1CCC(=O)C(C(=O)OCC)=C1C(=O)OCC	·	·	–	·	·	–	·	·	·	·
Cc1ccccc1N(C(=O)c1snc(C(N)=O)c1N)C(C)C(=O)NC1CCCCC1 (stereo unspecified)	–	–	–	–	–	–	·	·	·	·
CCOC(=O)c1ccc(-c2ccc(/C=N/NC(=O)CN(c3ccccc3Br)S(C)(=O)=O)o2)cc1	–	–	–	–	–	57	29	–	–	–
Cc1ccc(C2(C)NC(=O)N(CC(=O)NNC(=O)c3cc(C)oc3C)C2=O)cc1 (stereo unspecified)	–	–	–	–	–	–	·	·	·	·
COC(=O)C1=C(C)N(Cc2ccc(C(F)(F)F)cc2)C(=NCc2ccc(C(F)(F)F)cc2)NC1c1cccc(C(F)(F)F)c1 (stereo unspecified)	·	·	–	·	·	–	·	·	·	·
COc1ccccc1N(C)S(=O)(=O)c1ccc(C(=O)N(C)Cc2ccc(Cl)s2)cc1	–	–	–	–	–	51	27	–	–	–
SMILES	OX1R antag-1	OX1R antag-2	TAAR1 agonist	CHO parental Ca	NTR1 ag	TAAR1 antag	nonsel antag count	TAAR1 antag conf	Ga16 nonsel ag	TAAR1 ag count
CN(C)S(=O)(=O)c1cccc(C(=O)OCC(=O)c2ccc3c(c2)NC(=O)CO3)c1	–	–	–	–	–	66	28	–	13	–
Cn1cnc([N+](=O)[O-])c1Sc1nnc(-c2ccccc2)c(-c2ccccc2)n1	·	·	–	·	·	–	·	·	·	·
CCCC(C(=O)NC1CCCC1)N(Cc1ccc2c(c1)OCO2)C(=O)c1snc(C(N)=O)c1N (stereo unspecified)	–	–	–	–	–	63	28	49	–	–
CN(CCOc1ccc(Cl)cc1)C(=O)c1cc(-c2ccco2)nc2ccccc12	–	–	–	–	–	74	40	59	–	–
CC1(C)Cc2c(cnn2-c2cccc(F)c2)C(NC(=O)c2ccc[n+]([O-])c2)C1 (stereo unspecified)	·	·	–	·	–	–	·	·	·	·
COc1ccc(Cl)cc1NC(=O)CN(C)C(=O)c1ccc2c(c1)CC(c1ccccc1)OC2=O (stereo unspecified)	–	–	–	–	–	65	33	53	12	–
C[C@@H]1CN([C@@H](C)CO)C(=O)CCCn2cc(nn2)CO[C@H]1CN(C)C(=O)c1ccc(N2CCN(C)CC2)cc1	·	·	–	·	·	–	·	·	·	·
Cc1cc(-c2cc(NC(=O)Cc3c[nH]c4ccccc34)ccc2Nc2cccnc2)ccc1F	·	·	–	·	·	63	27	–	–	–
O=C(/C=C(\Nc1ccc(Cl)c(C(F)(F)F)c1)c1ccccc1)c1ccccc1	·	·	–	·	·	–	·	·	·	·

Source: PubChem
